The test system of data set [1] is Rattus norvegicus. The experiment in a line: Antiinflammatory activity in po dosed Wistar rat assessed as inhibition of carrageenan-induced paw odema at dose equivalent to 20 mg/kg of ibuprofen pretreated 30 mins pre-carrageenan challenge measured after 2 hrs. The format is functional. The method in brief:
(§1)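 Rats 150–200 g, groups of six. Drug given orally as a suspension in 0.5% w/v aqueous sodium CMC; control group untreated. 30 min later, 0.1 mL of 1% carrageenan injected sub-plantar into the left hind paw. Paw volume measured by plethysmometer before treatment (V0) and at intervals (Vt). Inhibition computed from (Vt−V0) of treated vs control. Values are mean ± S.E.M.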
Background: Carrageenan injected into the paw causes an acute inflammation.

For data set [2], the system named is Rattus norvegicus. The experiment in a line: Antiinflammatory activity in po dosed Wistar rat assessed as inhibition of carrageenan-induced paw odema at dose equivalent to 20 mg/kg of ibuprofen pretreated 30 mins pre-carrageenan challenge measured after 3 hrs. The format is functional. An outline of the steps:
as §1

For data set [3], the system named is Mus musculus. The experiment in a line: Analgesic activity in po dosed Swiss albino mouse assessed as inhibition of acetic acid-induced writhing response at dose equivalent to 20 mg/kg of ibuprofen pretreated 3 hrs before acetic acid challenge. The format is functional. Further details: scale not given: the % may be the effect or the level left. The method in brief: (§2)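 Mice 25–30 g of either sex, groups of six. Drug given orally as a suspension in 0.5% w/v aqueous sodium CMC, 3 h before 1% v/v acetic acid i.p. at 1 mL per 100 g body weight. Writhings counted over 10 min. Protection (%) = 100 − (test/control writhings × 100). Values are mean ± S.E.M., with ANOVA then t-test.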

The subject of data set [4] is Rattus norvegicus. The experiment in a line: Gastrointestinal toxicity in po dosed Wistar rat assessed ulcer index at dose equivalent to 60 mg/kg of ibuprofen after 17 hrs. The format is organism-based. Further details: dose 60 mg/kg, route oral. Particulars: in vivo. The method in brief: (§3)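 Wistar rats (150–200 g), groups of six, fasted 8 h, then given a single oral dose (60 mg kg-1 ibuprofen or molar equivalent of test compound; control received vehicle only). Sacrificed 17 h later with food and water available. Gastric mucosa examined under 4× binocular magnifier, scored 0–4 by lesion/ulcer number and size. Severity index = treated group mean score minus control mean score.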

In data set [5] the test system is Gastric mucosa. Briefly: Inhibition of lipid peroxidation assessed as malondialdehyde level per 100 mg of gastric mucosa isolated from po dosed Wistar rat treated dose equivalent to 60 mg/kg equivalent to ibuprofen by UV spectrophotometry. The class given is functional. An outline of the steps:
(§4)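 Rats 150–200 g, groups of six, fasted 8 h, then given a single oral dose and killed 17 h later with food and water available. Gastric mucosa scraped, 100 mg homogenised in ice-cold 1.15% KCl. SDS, pH 3.5 acetate buffer and 0.8% TBA added, heated at 95 °C for 60 min. Extracted with n-butanol/pyridine 15:1, A532 read; MDA in nmol/100 mg tissue.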

For data set [6], the system named is Rattus norvegicus. The experiment in a line: Antiinflammatory activity in Wistar rat assessed as inhibition of carrageenan-induced paw odema at 20 mg/kg, po pretreated 30 mins pre-carrageenan challenge measured after 2 hrs. The class given is functional. An outline of the steps:
as §1

Data set [7] deals with Rattus norvegicus. Briefly: Antiinflammatory activity in Wistar rat assessed as inhibition of carrageenan-induced paw odema at 20 mg/kg, po pretreated 30 mins pre-carrageenan challenge measured after 3 hrs. The class given is functional. An outline of the steps: as §1
Data set [8] concerns Rattus norvegicus. The experiment in a line: Antiinflammatory activity in Wistar rat assessed as inhibition of carrageenan-induced paw odema at 20 mg/kg, po pretreated 30 mins pre-carrageenan challenge measured after 4 hrs. The class given is functional. The method in brief: as §1
In data set [9] the test system is Rattus norvegicus. The experiment in a line: Antiinflammatory activity in Wistar rat assessed as inhibition of carrageenan-induced paw odema at 20 mg/kg, po pretreated 30 mins pre-carrageenan challenge measured after 8 hrs. The class given is functional. The method in brief: as §1
The test system of data set [10] is Mus musculus. Briefly: Analgesic activity in Swiss albino mouse assessed as inhibition of acetic acid-induced writhing response at 20 mg/kg, po pretreated 3 hrs before acetic acid challenge. The class given is functional. Set-up: scale not given: the % may be the effect or the level left. An outline of the steps:
as §2
For orientation: In writhing tests, fewer writhes than in controls are read as antinociception.

The test system of data set [11] is Rattus norvegicus. The experiment in a line: Gastrointestinal toxicity in Wistar rat assessed ulcer index at 60 mg/kg, po after 17 hrs. Further details: dose 60 mg/kg, route oral. The following applies: in vivo. The format is organism-based. An outline of the steps: as §3
Data set [12] deals with Gastric mucosa. The experiment in a line: Inhibition of lipid peroxidation assessed as malondialdehyde level per 100 mg of gastric mucosa isolated from Wistar rat treated 60 mg/kg, po by UV spectrophotometry. The format is functional. The method in brief: as §4

As a reminder, the inhibition in vivo is the relative decrease from the control value, in per cent. In the case of `Cc1ccc(C(=O)CCc2nnc(-c3ccc([N+](=O)[O-])cc3)o2)cc1`, the inhibition in vivo turned out to be 52% in the data set with Rattus norvegicus [1] and 60.5% in the data set with Rattus norvegicus [2]. In addition, the Activity worked out at 53.43% with Mus musculus [3] and 3.95 nmol in the data set with Gastric mucosa [5]. The UI in the data set on Rattus norvegicus [4] was 0.95.
Take `Cc1ccc(C(=O)CCc2nnc(COc3ccccc3)o2)cc1`: the inhibition in vivo with Rattus norvegicus [1] stood at 25.3%; in the data set on Rattus norvegicus [2] it was 42%.
As to `O=C(CCc1nnc(-c2ccc(Cl)cc2)o1)c1ccccc1`, the inhibition in vivo in the data set with Rattus norvegicus [1] amounted to 42%; in the data set with Rattus norvegicus [2], 81.5%. Moreover, the Activity in the data set with Mus musculus [3] was determined as 63%; with Gastric mucosa [5], 5.32 nmol. Further, in the data set with Rattus norvegicus [4], the UI is on record as 1.12.
In the same order, the values of `COc1ccc(-c2nnc(CCC(=O)c3ccc(C)cc3)o2)cc1OC` are 53.3%, 72.6%, 62.39%, 3.85 nmol and 0.87.
As to `Cc1ccc(C(=O)CCc2nnc(COc3ccccc3)o2)c(C)c1`, the values for the inhibition in vivo in the data set on Rattus norvegicus [1] and with Rattus norvegicus [2] were 27.6% and 45.7%, respectively.
In the same order, the values of `Cc1ccc(C(=O)CCc2nnc(COc3ccc4ccccc4c3)o2)cc1` are 24.7% and 49.4%.
In the same order, the values of `Cc1ccc(C(=O)CCc2nnc(Cc3ccccc3)o2)c(C)c1` are 25.3% and 50%.
On to `COc1ccc(-c2nnc(CCC(=O)c3ccc(C)cc3)o2)cc1`, for which the inhibition in vivo with Rattus norvegicus [1] stood at 69.3%; with Rattus norvegicus [2] it was 89.5%. In addition, the Activity in the data set on Mus musculus [3] worked out at 69.8%; in the data set on Gastric mucosa [5], 3.15 nmol. The UI in the data set on Rattus norvegicus [4] is on record as 0.7.
In the same order, the values of `Cc1ccc(C(=O)CCc2nnc(-c3ccc(Cl)cc3)o2)c(C)c1` are 53.3%, 72.6%, 60.42%, 3.26 nmol and 0.71.
Turning to `Cc1ccc(C(=O)CCc2nnc(-c3ccccc3)o2)cc1`, the inhibition in vivo was 33.3% with Rattus norvegicus [1] and 49.3% with Rattus norvegicus [2].
`Cc1ccc(C(=O)CCc2nnc(-c3ccc(Cl)cc3)o2)cc1`: the inhibition in vivo in the data set on Rattus norvegicus [1] amounted to 62.7%; in the data set on Rattus norvegicus [2], 81.5%. Besides, the Activity in the data set with Mus musculus [3] is given as 58.89%; with Gastric mucosa [5], 4.25 nmol. For the same compound, in the data set with Rattus norvegicus [4], the UI is 0.98.
In the case of `Cc1ccc(C(=O)CCc2nnc(COc3cccc4ccccc34)o2)cc1`, the inhibition in vivo in the data set with Rattus norvegicus [1] amounted to 24%; in the data set with Rattus norvegicus [2], 37%.
For `O=C(CCc1nnc(-c2ccc([N+](=O)[O-])cc2)o1)c1ccccc1`, the inhibition in vivo in the data set on Rattus norvegicus [1] was 40.9%; in the data set with Rattus norvegicus [2], 62.7%. Further, the Activity with Mus musculus [3] is recorded as 58.2%; in the data set with Gastric mucosa [5], 4.95 nmol. Moreover, in the data set on Rattus norvegicus [4], the UI was 0.98.
In the same order, the values of `COc1ccc(-c2nnc(CCC(=O)c3ccc(C)cc3C)o2)cc1` are 62.7%, 88.9%, 66.25%, 3.79 nmol and 0.65.
Consider `Cc1ccc(C(=O)CCc2nnc(Cc3ccccc3)o2)cc1`, for which the values for the inhibition in vivo with Rattus norvegicus [1] and in the data set with Rattus norvegicus [2] were 24.7% and 51.9%, respectively.
For the compound `Cc1ccc(C(=O)CCc2nnc(-c3ccccc3)o2)c(C)c1`, the inhibition in vivo was found to be 36% in the data set with Rattus norvegicus [1] and 58% in the data set on Rattus norvegicus [2].
Consider `O=C(CCc1nnc(-c2ccccc2Cl)o1)c1ccccc1`, for which the inhibition in vivo in the data set on Rattus norvegicus [1] turned out to be 26.9%; with Rattus norvegicus [2] it was 35.8%.
For the compound `Cc1ccc(C(=O)CCc2nnc(-c3ccccc3Cl)o2)c(C)c1`, the inhibition in vivo was found to be 33.5% with Rattus norvegicus [1] and 60.5% in the data set on Rattus norvegicus [2]. The results for the Activity in the data set with Mus musculus [3] and in the data set with Gastric mucosa [5] were 56.8% and 4.15 nmol, respectively. Further, the UI in the data set on Rattus norvegicus [4] is 0.89.
With `O=C(CCc1nnc(-c2ccccc2)o1)c1ccccc1`, the inhibition in vivo in the data set with Rattus norvegicus [1] was found to be 18.7%; in the data set on Rattus norvegicus [2] it was 29.4%.
Take `Cc1ccc(C(=O)CCc2nnc(-c3ccccc3Cl)o2)cc1`: the inhibition in vivo with Rattus norvegicus [1] is 36.2%; with Rattus norvegicus [2], 57.3%.
On to `CC(C)Cc1ccc(C(C)C(=O)O)cc1` (stereo unspecified) [IBUPROFEN], for which the inhibition in vivo at 20 mg/kg in the data set on Rattus norvegicus [6] was 80.9%; with Rattus norvegicus [7], 90.1%; in the data set with Rattus norvegicus [8] it was 65.5%; in the data set with Rattus norvegicus [9] it was 46.7%. Further, the values for the Activity in the data set on Mus musculus [10] and in the data set with Gastric mucosa [12] were 72.5% and 7.51 nmol, respectively. Also, the UI in the data set on Rattus norvegicus [11] is recorded as 1.95.
Take `Cc1ccc(C(=O)CCc2nnc(-c3ccc([N+](=O)[O-])cc3)o2)c(C)c1`: the inhibition in vivo with Rattus norvegicus [1] is 40%; with Rattus norvegicus [2], 69.1%. The Activity in the data set with Mus musculus [3] was 47.2%; in the data set with Gastric mucosa [5], 4.42 nmol. The UI with Rattus norvegicus [4] is recorded as 0.87.
In the same order, the values of `COc1ccc(-c2nnc(CCC(=O)c3ccc(C)cc3C)o2)cc1OC` are 58.7%, 75.3%, 56.1%, 5.12 nmol and 1.12.
Turning to `O=C(CCc1nnc(COc2ccc3ccccc3c2)o1)c1ccccc1`, the inhibition in vivo in the data set on Rattus norvegicus [1] turned out to be 29.8%; in the data set with Rattus norvegicus [2], 51%.

Source of the values: ChEMBL document CHEMBL1158348, “Aroylpropionic acid based 2,5-disubstituted-1,3,4-oxadiazoles: synthesis and their anti-inflammatory and analgesic activities” (Eur J Med Chem, 2009).
